Source: ChEMBL document CHEMBL1134856, “SAR of 2,6-diamino-3,5-difluoropyridinyl substituted heterocycles as novel p38MAP kinase inhibitors” (Bioorg Med Chem Lett, 2002)

Legend:
[1] = molecular target: Mitogen-activated protein kinase 14 (Mus musculus, UniProt P47811); test: […] inhibition of murine Mitogen-activated protein kinase p38 alpha activity, GST-ATF-2 as substrate in the presence of 120 uM ATP
Method in brief: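 Phosphorylated His-tagged p38α MAP kinase of murine origin was used at 10 ng/well. Immobilised GST-ATF-2 served as substrate, with 120 μM cold ATP.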

[2] = molecular target: T1, Prostaglandin G/H synthase 1 (Ovis aries, UniProt P05979); test: […] inhibition of ram seminal vesicle Prostaglandin G/H synthase 1 activity by determining PGE-2 by RIA
T1 sequence (P05979 whole entry): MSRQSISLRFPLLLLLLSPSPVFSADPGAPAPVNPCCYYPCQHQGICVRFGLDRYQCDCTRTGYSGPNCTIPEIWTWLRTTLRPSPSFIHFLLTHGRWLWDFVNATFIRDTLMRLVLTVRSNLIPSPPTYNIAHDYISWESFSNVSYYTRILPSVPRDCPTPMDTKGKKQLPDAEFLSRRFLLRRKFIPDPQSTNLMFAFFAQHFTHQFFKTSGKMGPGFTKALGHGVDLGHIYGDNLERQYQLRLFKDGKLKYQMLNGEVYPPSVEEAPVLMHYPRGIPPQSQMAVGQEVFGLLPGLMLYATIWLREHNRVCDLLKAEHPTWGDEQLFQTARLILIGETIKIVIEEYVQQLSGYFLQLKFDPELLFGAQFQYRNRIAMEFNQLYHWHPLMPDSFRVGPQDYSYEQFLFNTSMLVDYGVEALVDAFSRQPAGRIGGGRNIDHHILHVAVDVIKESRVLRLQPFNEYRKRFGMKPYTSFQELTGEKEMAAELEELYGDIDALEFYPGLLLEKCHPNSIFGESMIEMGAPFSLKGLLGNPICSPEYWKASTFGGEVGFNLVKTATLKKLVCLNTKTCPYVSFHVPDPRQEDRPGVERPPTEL

[3] = test system: PBMC; test: Inhibition of LPS-stimulated TNF-alpha release from human peripheral blood mononuclear cells; assay type: functional, cell-based
Method in brief: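 Human peripheral blood mononuclear cells from healthy volunteers were incubated with inhibitor and stimulated with LPS/IFN-γ for 3 h. TNF-α in the supernatants was determined by ELISA.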

[4] = test system: Mus musculus; test: Inhibition of LPS induced TNF-alpha release in mice at 10 mg/kg peroral dose; assay type: functional; conditions: route oral
Method in brief: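 Female OF1 mice, 8 weeks old, received compound by oral gavage in DMSO/corn oil. One hour after dosing, LPS (20 mg/kg) was given iv. Blood was collected 1 h later, and plasma TNF-α was measured by mouse-specific ELISA.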

[5] = test system: Rattus norvegicus; test: Tested for inhibition of swelling in adjuvant induced arthritis rat at 25 mg/kg per orally; Toxic; assay type: functional; conditions: po
Method in brief: (§1)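 Adjuvant-induced arthritis: female Wistar rats were immunised with Mycobacterium tuberculosis on day 0. They were dosed orally at 2 × 25 mg/kg per day from day 14 to day 20. Joint swelling was measured on day 20.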

[6] = test system: Rattus norvegicus; test: Tested for inhibition of swelling in adjuvant induced arthritis rat at 25 mg/kg per orally; assay type: functional; conditions: route oral; method in brief: as §1
[7] = Tested for the half life in rat; assay type: ADME, organism-based; conditions: in vivo
[8] = test system: Rattus norvegicus; test: Dose-dependent protective activity at 30 mg/kg (po, b.i.d.) on cartilage damage in hind paws of CIA-rats; assay type: functional
[9] = test system: Rattus norvegicus; test: Dose-dependent protective activity at 30 mg/kg (po, b.i.d.) in loss of proteoglycans in hind paws of CIA-rats; assay type: functional
[10] = test system: Rattus norvegicus; test: Dose-dependent protective activity at 3 mg/kg (po, b.i.d.) on infiltration of cells in hind paws of CIA-rats; assay type: functional
[11] = test system: Rattus norvegicus; test: Dose-dependent protective activity at 3 mg/kg (po, b.i.d.) in loss of proteoglycans in hind paws of CIA-rats; assay type: functional
[12] = organism: Rattus norvegicus; test: Tested for inhibition of paw swelling in collagen induced arthritis in rat, perorally q.d.; assay type: functional; conditions: po
Method in brief: (§2)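 Female WAGxBUF/F1 rats were immunised intradermally with bovine nasal septum type II collagen in Freund's incomplete adjuvant; swelling began about 10 days later. Oral dosing, once or twice daily, started on day 13 and continued for 10 days. Read-out was paw swelling, with ED50 values reported.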

[13] = test system: Rattus norvegicus; test: Dose-dependent protective activity at 30 mg/kg (po, b.i.d.) on infiltration of cells in hind paws of CIA-rats; assay type: functional
[14] = organism: Rattus norvegicus; test: Inhibition of LPS induced TNF-alpha release in rats; assay type: functional
[15] = Tested for the bioavailability in rat; assay type: ADME, organism-based; conditions: in vivo
[16] = test system: Rattus norvegicus; test: Dose-dependent protective activity at 10 mg/kg (po, b.i.d.) on cartilage damage in hind paws of CIA-rats; assay type: functional
[17] = test system: Rattus norvegicus; test: Dose-dependent protective activity at 10 mg/kg (po, b.i.d.) on infiltration of cells in hind paws of CIA-rats; assay type: functional
[18] = organism: Homo sapiens; test: Inhibition of LPS-stimulated TNF-alpha release from human whole blood; assay type: functional
[19] = test system: Rattus norvegicus; test: Dose-dependent protective activity at 3 mg/kg (po, b.i.d.) on cartilage damage in hind paws of CIA-rats; assay type: functional
[20] = Tested for the Cmax in rat at 10 mg/kg per orally; assay type: ADME, organism-based; parameters: dose 10 mg/kg, route oral; conditions: in vivo, po
[21] = test system: Rattus norvegicus; test: Tested for inhibition of swelling in adjuvant induced arthritis rat at 25 mg/kg perorally b.i.d.; assay type: functional; conditions: route oral; method in brief: as §1
[22] = test system: Rattus norvegicus; test: Dose-dependent protective activity at 10 mg/kg (po, b.i.d.) in loss of proteoglycans in hind paws of CIA-rats; assay type: functional
[23] = test system: Rattus norvegicus; test: Dose-dependent protective activity at 10 mg/kg (po, b.i.d.) on bone apposition in hind paws of CIA-rats; assay type: functional
[24] = organism: Rattus norvegicus; test: Tested for inhibition of paw swelling in collagen induced arthritis in rat, perorally b.i.d.; assay type: functional; conditions: oral; method in brief: as §2
[25] = test system: Rattus norvegicus; test: Dose-dependent protective activity at 3 mg/kg (po, b.i.d.) on bone apposition in hind paws of CIA-rats; assay type: functional
[26] = test system: Rattus norvegicus; test: Dose-dependent protective activity at 30 mg/kg (po, b.i.d.) on bone apposition in hind paws of CIA-rats; assay type: functional

Sequence of Mitogen-activated protein kinase 14 (P47811 whole entry): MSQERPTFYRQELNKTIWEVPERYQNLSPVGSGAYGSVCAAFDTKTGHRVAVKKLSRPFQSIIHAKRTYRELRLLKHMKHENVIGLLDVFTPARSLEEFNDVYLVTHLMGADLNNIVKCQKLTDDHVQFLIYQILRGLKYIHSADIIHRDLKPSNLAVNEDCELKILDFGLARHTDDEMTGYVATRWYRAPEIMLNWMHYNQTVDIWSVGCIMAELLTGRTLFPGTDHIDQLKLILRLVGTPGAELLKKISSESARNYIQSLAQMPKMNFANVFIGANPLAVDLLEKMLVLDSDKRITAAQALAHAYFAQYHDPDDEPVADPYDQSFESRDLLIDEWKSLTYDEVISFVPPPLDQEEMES

Which IC50 [1] does the source give for `Nc1nc(N)c(F)c(-n2nc(-c3ccncc3)c(-c3ccc(F)cc3)n2)c1F` here?
Its IC50 is 0.21 µM.

And the IC50 [2]?
The IC50 was 45 µM.

For `Nc1nc(F)c(F)c(-c2nc(-c3ccc(F)cc3)c(-c3ccncc3)o2)c1F`, which IC50 [1] is on record?
Its IC50 is 2.1 µM.

What about the IC50 [2] of the same compound?
The IC50 was 100 µM.

And the IC50 [3]?
The IC50 was 1.93 µM.

With `Fc1ccc(-c2ncsc2-c2ccncc2)cc1` as the compound, how does the IC50 [1] read?
The IC50 was 0.8 µM.

With `Fc1ccc(-c2[nH]nnc2-c2ccncc2)cc1` as the compound, how does the IC50 [1] read?
Its IC50 is 1.3 µM.

With `Nc1nc(N)c(F)c(-c2nc(-c3cccc(C(F)(F)F)c3)c(-c3ccncc3)[nH]2)c1F` as the compound, how does the inhibition in vivo at 10 mg/kg [4] read?
Its inhibition in vivo at 10 mg/kg is 21%.

What about the IC50 [1] of the same compound?
The IC50 was 0.47 µM.

And the IC50 [2]?
The IC50 was 100 µM.

What about the IC50 [3] of the same compound?
The IC50 was 0.054 µM.

Which IC50 [1] does the source give for `Nc1nc(N)c(F)c(-c2cc(-c3ccncc3)c(-c3ccc(F)cc3)[nH]2)c1F` here?
The IC50 was 0.004 µM.

What about the IC50 [2] of the same compound?
Its IC50 is 6.3 µM.

What about the IC50 [3] of the same compound?
Its IC50 is 0.018 µM.

Which IC50 [1] does the source give for `Fc1ccc(-c2nn(-c3c(F)c(F)nc(F)c3F)nc2-c2ccncc2)cc1` here?
The IC50 was 10 µM.

What about the IC50 [2] of the same compound?
Its IC50 is 10 µM.

What does the source list for `Nc1nc(F)c(F)c(-c2nc(-c3ccncc3)c(-c3ccc(F)cc3)[nH]2)c1F`?
inhibition in vivo at 10 mg/kg [4]: 64%; IC50 [1]: 0.004 µM; inhibition in vivo at 25 mg/kg [5]: 71%; IC50 [2]: 100 µM; IC50 [3]: 0.044 µM

Which results are given for `Nc1nc(N)c(F)c(-c2nc(-c3ccc(F)cc3)c(-c3ccncc3)o2)c1F`?
inhibition in vivo at 25 mg/kg [6]: 19%; inhibition in vivo at 10 mg/kg [4]: 81%; IC50 [1]: 0.4 µM; IC50 [2]: 100 µM; IC50 [3]: 0.373 µM

With `Fc1ccc(-c2nc(-c3c(F)c(F)nc(F)c3F)oc2-c2ccncc2)cc1` as the compound, how does the IC50 [1] read?
Its IC50 is 100 µM.

For `Fc1ccc(-c2nc[nH]c2-c2ccncc2)cc1`, which IC50 [1] is on record?
Its IC50 is 1 µM.

For `Fc1ccc(-c2[nH]c(-c3c(F)c(F)nc(F)c3F)nc2-c2ccncc2)cc1`, which inhibition in vivo at 10 mg/kg [4] is on record?
Its inhibition in vivo at 10 mg/kg is 3%.

What about the IC50 [1] of the same compound?
The IC50 was 0.09 µM.

And the IC50 [2]?
Its IC50 is over 100 µM.

And the IC50 [3]?
Its IC50 is 0.074 µM.

For `Nc1nc(N)c(F)c(-c2nc(-c3ccc(F)cc3)c(-c3ccncc3)[nH]2)c1F`, which half-life [7] is on record?
The half-life was 1 h.

What about the Protective activity [8] of the same compound?
Its Protective activity is -58%.

What about the Protective activity [9] of the same compound?
The Protective activity was -42%.

And the Protective activity [10]?
The Protective activity was -11%.

And the Protective activity [11]?
The Protective activity was -17%.

What about the ED50 [12] of the same compound?
Its ED50 is 43 mg/kg.

And the Protective activity [13]?
The Protective activity was -45%.

And the inhibition in vivo at 10 mg/kg [4]?
Its inhibition in vivo at 10 mg/kg is 83%.

What about the IC50 [1] of the same compound?
Its IC50 is 0.016 µM.

And the ED50 [14]?
The ED50 was 4 mg/kg.

And the bioavailability [15]?
The bioavailability was 49%.

What about the Protective activity [16] of the same compound?
Its Protective activity is -44%.

And the Protective activity [17]?
The Protective activity was -37%.

And the IC50 [18]?
The IC50 was 0.25 µM.

What about the Protective activity [19] of the same compound?
Its Protective activity is -15%.

What about the Cmax [20] of the same compound?
Its Cmax is 3.12 µM.

And the ED50 [21]?
The ED50 was 10 mg/kg.

What about the Protective activity [22] of the same compound?
Its Protective activity is -38%.

What about the Protective activity [23] of the same compound?
The Protective activity was -44%.

What about the IC50 [2] of the same compound?
Its IC50 is over 100 µM.

And the ED50 [24]?
Its ED50 is 5 mg/kg.

What about the Protective activity [25] of the same compound?
Its Protective activity is -4%.

And the Protective activity [26]?
Its Protective activity is -64%.

And the IC50 [3]?
The IC50 was 0.044 µM.

Which results are given for `Nc1nc(N)c(F)c(-c2nc(-c3ccc(F)cc3)c(-c3ccncc3)s2)c1F`?
IC50 [1]: 0.14 µM; IC50 [2]: 100 µM; IC50 [3]: 0.031 µM

Which inhibition in vivo at 10 mg/kg [4] does the source give for `Nc1nc(N)c(F)c(-c2nc(-c3ccncc3)c(-c3cc4ccccc4o3)[nH]2)c1F` here?
The inhibition in vivo at 10 mg/kg was 1.8%.

And the IC50 [1]?
The IC50 was 0.005 µM.

What about the IC50 [2] of the same compound?
Its IC50 is 100 µM.

What about the IC50 [3] of the same compound?
Its IC50 is 0.027 µM.

What does the source list for `Nc1nc(N)c(F)c(-c2nc(-c3ccncc3)c(-c3ccco3)[nH]2)c1F`?
inhibition in vivo at 10 mg/kg [4]: 28%; IC50 [1]: 0.67 µM; IC50 [2]: 100 µM; IC50 [3]: 0.294 µM

With `Fc1ccc(-c2[nH]ccc2-c2ccncc2)cc1` as the compound, how does the IC50 [1] read?
Its IC50 is 0.8 µM.
